Measured values pooled from the literature.
Each line is one published result; the experiments were not run side by side.
SPHK1: Sphingosine kinase 1 (SPHK1, Homo sapiens, UniProt Q9NYA1)
PARP1: Poly [ADP-ribose] polymerase 1 (PARP1, Homo sapiens, UniProt P09874)
HRH4: Histamine H4 receptor (HRH4, Homo sapiens, UniProt Q9H3N8)
CNR1: Cannabinoid receptor 1 (CNR1, Homo sapiens, UniProt P21554)
ADORA2A: Adenosine receptor A2a (ADORA2A, Homo sapiens, UniProt P29274)
EHMT1: Histone-lysine N-methyltransferase EHMT1 (EHMT1, Homo sapiens, UniProt Q9H9B1)
PIK3C2B: Phosphatidylinositol 4-phosphate 3-kinase C2 domain-containing subunit beta (PIK3C2B, Homo sapiens, UniProt O00750)
PDE5A: cGMP-specific 3',5'-cyclic phosphodiesterase (PDE5A, Homo sapiens, UniProt O76074)
SIGMAR1: Sigma non-opioid intracellular receptor 1 (SIGMAR1, Homo sapiens, UniProt Q99720)

Compound | target | observed | action | method | tested at | notes | inhibition [%]
[H]/N=C(\N)N1CCC[C@H]1c1nc(-c2ccc(OCC=Cc3ccc(C(F)(F)F)cc3)c(C(F)(F)F)c2)no1 | SPHK1 | enzyme activity | inhibitor | radiometric | 1 µM |  | 20
O=C1NCCCc2c(O)cccc21 | PARP1 | enzyme activity | inhibitor |  | 10 µM |  | 43
CN(C)C1CCN(CC#Cc2nn(C3CCCC3)c3nc(NCc4ccccc4)ncc23)C1 (centres unmarked) | Aurora kinase B (AURKB, Homo sapiens, UniProt Q96GD4) | enzyme activity | inhibitor | FRET | 10 µM |  | 51
N#Cc1cc(Cn2c(N3CCCC3)nc3ccccc32)ccc1F | HRH4 | ligand displacement |  |  | 10 µM |  | -16
CN1CCN(CCCOc2ccc(=O)n(-c3ccc(Cl)c(Cl)c3)n2)CC1 | CNR1 | ligand displacement |  |  | 1 µM |  | 27.4
COc1ccc(-c2nc3cc(CCCN4CCCCC4)ccc3o2)cc1OC | ADORA2A | ligand displacement |  | radioligand | 10 µM | cell membranes | 10
Nc1ccc(-c2ccncc2)cc1NC(=O)N1CCCC1 | CNR1 | ligand displacement |  | radioligand | 10 µM |  | 15
[H]/N=C(/N)N1CCC[C@H]1c1nc(-c2ccc(OCCC=CCCCC)c(C(F)(F)F)c2)no1 | SPHK1 | enzyme activity | inhibitor | radiometric | 1 µM |  | 4
O=c1c(O)cccc2cc(O)c(O)c(O)c12 | EHMT1 | cell-free assay |  |  | 10 µM |  | 3
CS(=O)(=O)Nc1cccc(-c2csc(NC(=O)CSc3nc4nccnc4c(=O)n3CCc3ccccc3)n2)c1 | PIK3C2B | enzyme activity | inhibitor |  | 10 µM |  | 19
CCCNc1nc2ccccc2n1Cc1ccc(Cl)cc1 | HRH4 | ligand displacement |  |  | 10 µM |  | -8.89
Cc1cc(O)c(C=O)c2c1C(=O)Oc1c(C)c(O)c3c(c1O2)C(O)OC3=O (centres unmarked) | EHMT1 | cell-free assay |  |  | 10 µM |  | -4
CCN1C(=O)[C@H]2Cc3c([nH]c4ccccc34)[C@H](c3cccnc3)N2C1=O | PDE5A | enzyme activity | inhibitor | FP | 50 µM |  | 58
COc1cc2c(cc1OC)-c1nnnn1CCC2 | PARP1 | enzyme activity | inhibitor |  | 10 µM |  | 60
CC(C)CCn1c(SCC(=O)Nc2ccccc2C(F)(F)F)nc2nccnc2c1=O | PIK3C2B | enzyme activity | inhibitor |  | 10 µM |  | 23
[H]/N=C(\N)N1CCC[C@H]1c1nc(-c2ccc(OCCC=Cc3ccc(C(F)(F)F)cc3)c(C(F)(F)F)c2)no1 | SPHK1 | enzyme activity | inhibitor | radiometric | 1 µM |  | 5
Oc1cccc(Nc2nc(-c3ccc(F)cc3F)cs2)c1 | CNR1 | cell-free assay |  |  | 10 µM |  | 5.9
COc1cc(NC(C)CCCN)c2ncccc2c1 (centres unmarked) | EHMT1 | cell-free assay |  |  | 10 µM |  | 7
COc1cc(NC(C)=O)c(Cl)cc1C(=O)Nc1nccs1 | 5-hydroxytryptamine receptor 2A (HTR2A, Homo sapiens, UniProt P28223) | ligand displacement |  | radioligand | 10 µM |  | 8.7
CCc1ccc(CCc2ccc(-c3noc([C@@H]4CCCN4C(=N)N)n3)cc2C(F)(F)F)cc1 | SPHK1 | enzyme activity | inhibitor | radiometric | 1 µM |  | 13
Cn1cncc1C1=CN(c2ncnc3[nH]cnc23)CCS1 | Interleukin-1 receptor-associated kinase-like 2 (IRAK2, Homo sapiens, UniProt O43187) | enzyme activity | inhibitor | radiometric | 2 µM |  | 85
c1ccc(N2CCN(CCCc3ccc4oc(-c5ccco5)nc4c3)CC2)cc1 | ADORA2A | ligand displacement |  | radioligand | 10 µM | cell membranes | 28
COC(=O)[C@@H]1Cc2c([nH]c3ccccc23)[C@@H](c2cccnc2)N1 | PDE5A | enzyme activity | inhibitor | FP | 50 µM |  | 41
O=C(Nc1ccc(S(=O)(=O)N2CCC(Cl)CC2)cc1)c1ccc([N+](=O)[O-])o1 | Kappa-type opioid receptor (OPRK1, Homo sapiens, UniProt P41145) | cell-free assay |  |  | 10 µM |  | 7

Compound | target | observed | action | method | tested at | notes | inhibition [%]
COc1ccc(-c2nc3cc(CCN4CCCCC4)ccc3o2)cc1OC | ADORA2A | ligand displacement |  | radioligand | 10 µM | cell membranes | 10
O=C(c1ccc(Cl)cc1)N(Cc1ccccc1)C1CCCCC1 | ADORA2A | cell-free assay |  |  | 10 µM |  | 9.1
O=C(CSc1nc2nccnc2c(=O)n1CCc1ccccc1)Nc1ccccc1 | SPHK1 | enzyme activity | inhibitor |  | 10 µM |  | < 20
CN1CC(Oc2cnc(C#N)cc2-c2ccn3nc(NC(=O)C4CC4)cc3c2)C1 | Testis-specific serine/threonine-protein kinase 4 (TSSK4, Homo sapiens, UniProt Q6SA08) | enzyme activity | inhibitor |  | 1 µM |  | -7
Ic1cccc2cnccc12 | SIGMAR1 | ligand displacement |  | radioligand | 10 µM |  | 21
O=C1C=C2CC3(O)COc4c(ccc(O)c4O)C3=C2C=C1O (centres unmarked) | EHMT1 | cell-free assay |  |  | 10 µM |  | 11
N=C(N)N1CCC[C@H]1c1nc(-c2ccc(CCC3CCCC3)c(C(F)(F)F)c2)no1 | SPHK1 | enzyme activity | inhibitor | radiometric | 1 µM |  | 0
C=CCN1C(=O)[C@H]2Cc3c([nH]c4ccccc34)[C@H](c3ccc(Br)s3)N2C1=O | PDE5A | enzyme activity | inhibitor | FP | 10 µM |  | 67
COc1ccc([C@H]2c3[nH]c4ccccc4c3C[C@H]3C(=O)N(C(C)(C)C)C(=O)N23)cc1OC | PDE5A | enzyme activity | inhibitor | FP | 50 µM |  | 58
COc1ccc(F)cc1C(=O)NCc1ccc(-c2nn([C@@H](C)C(F)(F)F)c(N)c2C(N)=O)cc1 | Mitogen-activated protein kinase kinase kinase 3 (MAP3K3, Homo sapiens, UniProt Q99759) | target engagement in cells | inhibitor | chemoproteomics | 1 µM |  | -38.6
O=C(O[C@@H]1Cc2c(O)cc(O)cc2O[C@@H]1c1cc(O)c(O)c(O)c1-c1c([C@H]2Oc3cc(O)cc(O)c3C[C@H]2O)cc(O)c(O)c1O)c1cc(O)c(O)c(O)c1 | EHMT1 | cell-free assay |  |  | 10 µM |  | -3
CC(C)(C)N1C(=O)[C@@H]2Cc3c([nH]c4ccccc34)[C@@H](c3cccnc3)N2C1=O | PDE5A | enzyme activity | inhibitor | FP | 50 µM |  | 90
O=C1C=CC(=O)c2c(O)cccc21 | EHMT1 | cell-free assay |  |  | 10 µM |  | -1
O=C(c1ccc(F)cc1)N(Cc1ccccc1)C1CCCCC1 | SIGMAR1 | cell-free assay |  |  | 10 µM |  | 9
COCCOc1ccc(N2CCN(Cc3ccc4oc(-c5ccco5)nc4c3)CC2)cc1 | ADORA2A | ligand displacement |  | radioligand | 10 µM | cell membranes | 14
O=c1[nH]c(-c2c[nH]c3ncccc23)nc2ccccc12 | PARP1 | enzyme activity | inhibitor | ELISA | 1 µM |  | 7
COC(=O)[C@@H]1Cc2c([nH]c3ccccc23)[C@@H](c2ccc(OC)c(OC)c2)N1 | PDE5A | enzyme activity | inhibitor | FP | 50 µM |  | 7
[H]/N=C(\N)N1CCC[C@H]1c1nc(-c2ccc(OCC=Cc3ccc(F)cc3)c(C(F)(F)F)c2)no1 | SPHK1 | enzyme activity | inhibitor | radiometric | 1 µM |  | 0
CCN1C(=O)[C@H]2Cc3c([nH]c4ccccc34)[C@@H](c3ccc(OC)c(OC)c3)N2C1=O | PDE5A | enzyme activity | inhibitor | FP | 50 µM |  | 78
CCCC=CCOc1ccc(-c2noc([C@@H]3CCCN3C(=N)N)n2)cc1C(F)(F)F | SPHK1 | enzyme activity | inhibitor | radiometric | 1 µM |  | 12
CN(C)c1ccc(C(=C2C=CC(=[N+](C)C)C=C2)c2ccc(N(C)C)cc2)cc1 | EHMT1 | cell-free assay |  |  | 10 µM |  | 62
COCCOc1ccc(N2CCN(CCc3ccc4oc(-c5ccco5)nc4c3)CC2)cc1 | ADORA2A | ligand displacement |  | radioligand | 10 µM | cell membranes | 10
COC(=O)[C@@H]1Cc2c([nH]c3ccccc23)[C@@H](c2ccc(OC)c(OC)c2)N1C(=O)CCl | PDE5A | enzyme activity | inhibitor | FP | 50 µM |  | 22
